Source: ChEMBL document CHEMBL4038333, “Nonacidic Farnesoid X Receptor Modulators” (J Med Chem, 2017)
The source made the active and inactive calls. The rule behind the calls is not given here.

Experiments:
Type in all cases: cell-based
[1] = molecular target: Nuclear receptor subfamily 1 group I member 2 (Homo sapiens, UniProt O75469); experiment: Transactivation of GAL4-tagged human PXR isoform 1 ligand binding domain (138 to 434 residues) expressed in HEK293T cells at 1 uM after 12 to 14 hrs by dual-glo luciferase reporter gene assay; details: hek-293t
Procedure, shortened: (§1)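 Run as a selectivity screen against each listed receptor (14 nuclear receptors plus TGR5), in both agonist and antagonist modes. Test concentration was 1 µM, with n = 3.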

[2] = molecular target: Retinoic acid receptor beta (Homo sapiens) (UniProt P10826); experiment: Transactivation of GAL4-tagged human RARbeta1 ligand binding domain (177 to 455 residues) expressed in HEK293T cells at 1 uM after 12 to 14 hrs by dual-glo luciferase reporter gene assay; details: HEK-293T; procedure, shortened: as §1
[3] = molecular target: Oxysterols receptor LXR-beta (Homo sapiens) (UniProt P55055); experiment: Transactivation of GAL4-tagged human LXRbeta ligand binding domain expressed in HEK293T cells at 1 uM after 12 to 14 hrs by dual-glo luciferase reporter gene assay; details: HEK-293T; procedure, shortened: as §1
[4] = molecular target: Vitamin D3 receptor (Homo sapiens) (UniProt P11473); experiment: Antagonist activity at GAL4-tagged human VDR isoform 1 ligand binding domain (119 to 427 residues) expressed in HEK293T cells at 1 uM after 12 to 14 hrs by dual-glo luciferase reporter gene assay; details: HEK-293T; procedure, shortened: as §1
[5] = molecular target: Retinoic acid receptor gamma (Homo sapiens) (UniProt P13631); experiment: Antagonist activity at GAL4-tagged human RARgamma isoform 1 ligand binding domain (179 to 454 residues) expressed in HEK293T cells at 1 uM after 12 to 14 hrs by dual-glo luciferase reporter gene assay; details: HEK-293T; procedure, shortened: as §1
[6] = molecular target: Retinoic acid receptor beta (Homo sapiens) (UniProt P10826); experiment: Antagonist activity at GAL4-tagged human RARbeta1 ligand binding domain (177 to 455 residues) expressed in HEK293T cells at 1 uM after 12 to 14 hrs by dual-glo luciferase reporter gene assay; details: HEK-293T; procedure, shortened: as §1
[7] = molecular target: Retinoic acid receptor RXR-beta (Homo sapiens) (UniProt P28702); experiment: Antagonist activity at GAL4-tagged human RXRbeta isoform 1 ligand binding domain (294 to 533 residues) expressed in HEK293T cells at 1 uM after 12 to 14 hrs by dual-glo luciferase reporter gene assay; details: HEK-293T; procedure, shortened: as §1
HeLa [8] = experiment: Selectivity ratio for human FXR expressed in human HeLa cells co-expressing BSEP over GAL4-tagged human VDR isoform 1 ligand binding domain (119 to 427 residues) expressed in HEK293T cells
HeLa [9] = experiment: Selectivity ratio for human FXR expressed in human HeLa cells co-expressing BSEP over GAL4-tagged human PPARdelta ligand binding domain expressed in HEK293T cells

Retinoic acid receptor beta (Homo sapiens), sequence (P10826 whole entry, the tested form may be a part, canonical isoform): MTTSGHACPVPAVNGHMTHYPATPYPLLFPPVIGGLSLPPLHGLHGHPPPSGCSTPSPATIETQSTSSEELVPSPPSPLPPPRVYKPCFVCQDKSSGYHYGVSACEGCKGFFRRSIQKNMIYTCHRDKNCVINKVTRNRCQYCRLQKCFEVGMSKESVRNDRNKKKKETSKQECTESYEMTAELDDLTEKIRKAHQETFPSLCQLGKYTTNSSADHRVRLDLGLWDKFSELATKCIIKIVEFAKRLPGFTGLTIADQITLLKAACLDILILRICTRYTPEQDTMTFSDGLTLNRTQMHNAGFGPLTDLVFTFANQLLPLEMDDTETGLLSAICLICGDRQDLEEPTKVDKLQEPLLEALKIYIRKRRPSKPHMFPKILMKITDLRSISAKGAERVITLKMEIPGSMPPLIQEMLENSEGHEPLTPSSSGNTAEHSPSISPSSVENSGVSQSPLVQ
Retinoic acid receptor gamma (Homo sapiens), sequence (P13631 whole entry, the tested form may be a part, canonical isoform): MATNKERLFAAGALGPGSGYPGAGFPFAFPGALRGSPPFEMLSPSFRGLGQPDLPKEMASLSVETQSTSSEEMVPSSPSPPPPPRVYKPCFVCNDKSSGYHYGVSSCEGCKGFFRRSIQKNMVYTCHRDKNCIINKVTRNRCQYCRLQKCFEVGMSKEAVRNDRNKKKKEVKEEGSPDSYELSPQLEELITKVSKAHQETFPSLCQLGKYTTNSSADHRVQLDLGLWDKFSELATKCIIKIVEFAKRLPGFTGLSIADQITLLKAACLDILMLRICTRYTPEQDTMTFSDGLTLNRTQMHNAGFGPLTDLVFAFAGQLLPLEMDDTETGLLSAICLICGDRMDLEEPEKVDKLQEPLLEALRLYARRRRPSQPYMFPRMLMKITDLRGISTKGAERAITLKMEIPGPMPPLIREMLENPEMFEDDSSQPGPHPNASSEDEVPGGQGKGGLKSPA
Vitamin D3 receptor (Homo sapiens), sequence (P11473 whole entry, the tested form may be a part, canonical isoform): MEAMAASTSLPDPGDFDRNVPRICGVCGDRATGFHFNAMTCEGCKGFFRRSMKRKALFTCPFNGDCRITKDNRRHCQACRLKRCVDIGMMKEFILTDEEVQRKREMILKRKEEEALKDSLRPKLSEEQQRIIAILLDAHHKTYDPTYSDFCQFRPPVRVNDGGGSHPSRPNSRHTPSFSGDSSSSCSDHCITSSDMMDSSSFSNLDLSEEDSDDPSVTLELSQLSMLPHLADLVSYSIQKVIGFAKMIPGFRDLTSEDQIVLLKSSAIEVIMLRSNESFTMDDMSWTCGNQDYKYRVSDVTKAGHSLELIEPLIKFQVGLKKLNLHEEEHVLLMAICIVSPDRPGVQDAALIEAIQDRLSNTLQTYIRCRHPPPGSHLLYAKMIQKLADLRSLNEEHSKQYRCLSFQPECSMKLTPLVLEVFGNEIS
Nuclear receptor subfamily 1 group I member 2, sequence (O75469 whole entry, the tested form may be a part, canonical isoform): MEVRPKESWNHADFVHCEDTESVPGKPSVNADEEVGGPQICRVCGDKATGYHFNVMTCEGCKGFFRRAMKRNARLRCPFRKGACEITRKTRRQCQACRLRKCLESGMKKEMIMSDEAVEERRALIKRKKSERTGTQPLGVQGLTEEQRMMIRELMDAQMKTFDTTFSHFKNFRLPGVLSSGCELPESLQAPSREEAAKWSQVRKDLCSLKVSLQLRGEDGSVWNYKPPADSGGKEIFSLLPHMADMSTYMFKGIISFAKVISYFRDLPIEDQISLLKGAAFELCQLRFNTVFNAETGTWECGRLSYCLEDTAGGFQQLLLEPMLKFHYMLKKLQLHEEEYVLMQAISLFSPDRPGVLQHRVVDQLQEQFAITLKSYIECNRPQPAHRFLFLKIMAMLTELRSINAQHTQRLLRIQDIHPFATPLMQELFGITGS
Oxysterols receptor LXR-beta (Homo sapiens), sequence (P55055 whole entry, the tested form may be a part, canonical isoform): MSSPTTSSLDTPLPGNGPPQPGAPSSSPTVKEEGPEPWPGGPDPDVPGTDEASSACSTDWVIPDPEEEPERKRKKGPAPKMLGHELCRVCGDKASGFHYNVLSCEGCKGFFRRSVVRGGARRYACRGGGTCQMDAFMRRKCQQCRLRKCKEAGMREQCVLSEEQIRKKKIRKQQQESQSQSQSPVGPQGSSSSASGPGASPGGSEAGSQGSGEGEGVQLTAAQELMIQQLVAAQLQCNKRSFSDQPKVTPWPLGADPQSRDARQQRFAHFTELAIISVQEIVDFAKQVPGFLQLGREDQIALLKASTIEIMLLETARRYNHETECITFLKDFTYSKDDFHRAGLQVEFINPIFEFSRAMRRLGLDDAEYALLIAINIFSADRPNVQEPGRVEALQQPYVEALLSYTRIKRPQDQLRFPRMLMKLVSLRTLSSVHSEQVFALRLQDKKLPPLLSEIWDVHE
Retinoic acid receptor RXR-beta (Homo sapiens), sequence (P28702 whole entry, the tested form may be a part, canonical isoform): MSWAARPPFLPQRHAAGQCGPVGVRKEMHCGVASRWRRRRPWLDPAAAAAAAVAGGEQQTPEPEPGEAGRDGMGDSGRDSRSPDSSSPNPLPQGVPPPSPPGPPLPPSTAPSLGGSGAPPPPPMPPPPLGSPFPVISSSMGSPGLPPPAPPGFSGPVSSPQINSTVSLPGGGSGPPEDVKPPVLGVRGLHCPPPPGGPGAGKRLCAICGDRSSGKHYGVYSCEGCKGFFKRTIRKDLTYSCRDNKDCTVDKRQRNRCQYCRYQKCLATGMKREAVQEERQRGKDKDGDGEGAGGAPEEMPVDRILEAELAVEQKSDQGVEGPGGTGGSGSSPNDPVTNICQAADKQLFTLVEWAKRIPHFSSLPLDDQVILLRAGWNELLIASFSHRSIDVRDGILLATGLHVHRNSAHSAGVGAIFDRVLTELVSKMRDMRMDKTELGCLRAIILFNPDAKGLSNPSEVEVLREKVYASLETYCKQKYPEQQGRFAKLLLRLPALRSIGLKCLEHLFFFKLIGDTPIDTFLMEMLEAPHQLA

Activity [1]: Not Active
Activity [2]: inactive
Activity [3]: inactive
inhibition [4]: inactive
inhibition [5]: inactive
inhibition [6]: inactive
inhibition [7]: inactive
SMILES: COc1ccc(CNc2c(-c3cc(Cl)ccn3)nc3ccc(Cl)cn23)cc1
Selectivity ratio (HeLa [8]): 3000
Selectivity ratio (HeLa [9]): 3000
